# Measured values from ChEMBL document CHEMBL1914305, “Synthesis and structure-activity evaluation of isatin-β-thiosemicarbazones with improved selective activity toward multidrug-resistant cells expressing P-glycoprotein” (J Med Chem, 2011).
# Legend:
# [1] = Cytotoxicity against vinblastine-selected human KBV1 cells after 72 hrs by MTT assay; assay type: functional, cell-based; conditions: KB-V1, 72 h
# In short: (§1)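 Grown in DMEM with 10% FBS. MTT assay: 4000 cells/well, 24 h settling, serial dilutions of drug, 72 h at 37 °C in 5% CO2. MTT in IMDM 4 h, then acidified ethanol 15 min, A570 with 690 nm background. IC50 is the concentration reducing absorbance to 50% of untreated control. Three experiments in triplicate. KB-V1-R comes from KB-V1 grown long-term drug-free.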
# [2] = Selectivity ratio of IC50 for human KB-3-1 cells to IC50 for human KBV1 cells selected at 1 ug/mL vinblastine; assay type: functional
# In short: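 Selectivity ratio: IC50 in the parental or empty-vector cells divided by IC50 in the P-gp-expressing cells (KB-V1, or ABCB1-transfected LLC-PK1). MTT assay: 4000 cells/well established for 24 h, then 72 h exposure to serially diluted drug at 37 °C, 5% CO2. MTT for 4 h, acidified ethanol lysis, A570 corrected at A690. IC50 is the concentration giving 50% of untreated absorbance, from at least three experiments.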
# [3] = Cytotoxicity against human KB-3-1 cells after 72 hrs by MTT assay; assay type: functional, cell-based; conditions: KB 3-1, 72 h
# In short: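 Grown in DMEM with 10% FBS. MTT assay: 4000 cells/well, 24 h settling, serial dilutions of drug, 72 h at 37 °C in 5% CO2. MTT in IMDM 4 h, then acidified ethanol 15 min, A570 with 690 nm background. Three experiments in triplicate. KB-V1-R comes from KB-V1 grown long-term drug-free.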
# [4] = tested on: NIH3T3; experiment: Cytotoxicity against mouse NIH/3T3 cells transfected with wild type p-glycoprotein ABCB1 selected at 600 ug/ml vincristine after 72 hrs by MTT assay; assay type: functional, cell-based; conditions: NIH3T3, 72 h, in the assay text read “600 ng/ml” for “600 ug/ml”; in short: as §1
# [5] = tested on: SW-620; experiment: Cytotoxicity against human SW620 cells selected at 20 ng/mL adriamycin after 72 hrs by MTT assay; assay type: functional, cell-based; conditions: SW-620, 72 h
# In short: (§2)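 Lines grown in RPMI with 10% FBS and 2 mM L-glutamine. MTT assay: 4000 cells/well attached 24 h before serially diluted drug, then 72 h exposure at 37 °C, 5% CO2. MTT in IMDM 4 h, lysis in acidified ethanol 15 min, absorbance 570 nm minus 690 nm. IC50 is the concentration halving untreated absorbance. Three independent experiments, each in triplicate.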
# [6] = tested on: OVCAR-8; experiment: Cytotoxicity against human OVCAR8 cells after 72 hrs by MTT assay; assay type: functional, cell-based; conditions: OVCAR-8, 72 h; in short: as §2
# [7] = tested on: CHO; experiment: Cytotoxicity against CHO cells selected at 1 ug/mL colchicine after 72 hrs by MTT assay; assay type: functional, cell-based; conditions: Cricetulus griseus
# In short: (§3)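 CHO and colchicine-selected C5 cells kept in AlphaMEM with 10% FBS. MTT assay: 4000 cells/well settled 24 h, then serially diluted drug added. Incubated 72 h at 37 °C, 5% CO2. MTT in IMDM for 4 h, then acidified ethanol lysis for 15 min. Read A570, background-corrected at 690 nm. IC50 is the concentration giving 50% of untreated absorbance. Three experiments, each in triplicate.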
# [8] = tested on: NIH3T3; experiment: Cytotoxicity against mouse NIH/3T3 cells after 72 hrs by MTT assay; assay type: cell-based; conditions: NIH3T3, 72 h; in short: as §1
# [9] = tested on: NIH3T3; experiment: Cytotoxicity against mouse NIH/3T3 cells selected at 1 ug/mL colchicine after 72 hrs by MTT assay; assay type: functional, cell-based; conditions: NIH3T3, 72 h; in short: as §1
# [10] = tested on: SW-620; experiment: Cytotoxicity against human SW620 cells after 72 hrs by MTT assay; assay type: functional, cell-based; conditions: SW-620, 72 h; in short: as §2
# [11] = tested on: NIH3T3; experiment: Cytotoxicity against 2.4 ug/mL vincristine selected mouse NIH/3T3 cells transfected with P-gp Ser to Asp phosphorylation mutant after 72 hrs by MTT assay; assay type: functional, cell-based; conditions: NIH3T3, 72 h; in short: as §1
# [12] = Cytotoxicity against human Ew36 cells after 72 hrs by MTT assay; assay type: functional, cell-based; conditions: Ew36, 72 h; in short: as §2
# [13] = Cytotoxicity against human MES-SA cells after 72 hrs by MTT assay; assay type: functional, cell-based
# In short: (§4)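 MES-SA and MES-SA/Dx5 lines kept in McCoy's 5A with 10% FBS. MTT assay: seeded at 4000 cells/well for 24 h, serial drug dilutions, 72 h at 37 °C and 5% CO2. MTT 4 h, acidified ethanol lysis, A570 corrected at 690 nm. IC50 is 50% absorbance versus untreated wells. Three separate experiments in triplicate.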
# [14] = tested on: NCI/ADR-RES; experiment: Cytotoxicity against adriamycin-selected human NCI/ADR-RES cells after 72 hrs by MTT assay; assay type: functional, cell-based; in short: as §2
# [15] = tested on: CHO; experiment: Cytotoxicity against CHO cells after 72 hrs by MTT assay; assay type: cell-based; conditions: Cricetulus griseus; in short: as §3
# [16] = Cytotoxicity against human Ew36 cells selected at 120 ng/mL vincristine after 72 hrs by MTT assay; assay type: functional, cell-based; conditions: Ew36, 72 h; in short: as §2
# [17] = tested on: NIH3T3; experiment: Cytotoxicity against mouse NIH/3T3 cells selected at 30 ug/ml vincristine after 72 hrs by MTT assay; assay type: functional, cell-based; conditions: NIH3T3, 72 h, in the assay text read “30 ng/ml” for “30 ug/ml”; in short: as §1
# [18] = tested on: LLC-PK1; experiment: Cytotoxicity against pig LLC-PK1 cells after 72 hrs by MTT assay; assay type: cell-based; conditions: Sus scrofa, LLC-PK1, 72 h
# In short: (§5)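 LLC-PK1 empty-vector lines grown in M199 with 10% FBS; transfected lines also in 0.5 mg/mL G418. MTT assay: 4000 cells/well for 24 h, then serially diluted drug for 72 h at 37 °C, 5% CO2. MTT 4 h, acidified ethanol, A570 minus 690 nm. IC50 is 50% of untreated absorbance. Triplicate wells, three experiments.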
# [19] = tested on: LLC-PK1; experiment: Cytotoxicity against pig LLC-PK1 cells transfected with empty vector after 72 hrs by MTT assay; assay type: cell-based; conditions: Sus scrofa, LLC-PK1, 72 h; in short: as §5
# [20] = tested on: NIH3T3; experiment: Cytotoxicity against mouse NIH/3T3 cells transfected with wild-type P-gp G185 after 72 hrs by MTT assay; assay type: functional, cell-based; conditions: NIH3T3, 72 h; in short: as §1
# [21] = Cytotoxicity against doxorubicin-selected human ZR-75B cells after 72 hrs by MTT assay; assay type: functional, cell-based; in short: as §2
# [22] = tested on: HEK293; experiment: Cytotoxicity against human HEK293 cells after 72 hrs by MTT assay; assay type: functional, cell-based; conditions: HEK293, 72 h; in short: as §1
# [23] = Cytotoxicity against adriamycin-selected human MES-SA cells after 72 hrs by MTT assay; assay type: functional, cell-based; in short: as §4
# [24] = tested on: HEK293; experiment: Cytotoxicity against human HEK293 cells transfected with plasmid expressing MDR1 after 72 hrs by MTT assay; assay type: functional, cell-based; conditions: HEK293, 72 h
# In short: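 ABCB1-transfected HEK293 grown in DMEM with 10% FBS and 1 mg/mL G418. MTT assay: 4000 cells/well for 24 h, serial drug dilutions, 72 h at 37 °C, 5% CO2. MTT 4 h, acidified ethanol lysis, A570 corrected at 690 nm. IC50 at 50% of untreated absorbance. Three experiments in triplicate.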
structure (smiles),measurement,setting,value
Cc1ccc(NC(=S)N/N=C2\C(=O)Nc3ccccc32)cc1C,IC50,[1],2.2 µM
same,Ratio IC50,[2],2
same,IC50,[3],4.37 µM
O=C1Nc2ccccc2/C1=N/NC(=S)Nc1cccc(Cl)c1,IC50,[1],0.64 µM
same,Ratio IC50,[2],2.9
same,IC50,[3],1.87 µM
COc1cc(NC(=S)N/N=C2\C(=O)Nc3ccccc32)cc(OC)c1OC,IC50,[1],3.49 µM
same,Ratio IC50,[2],3.2
same,IC50,[3],11.1 µM
COc1ccccc1NC(=S)N/N=C1\C(=O)Nc2ccccc21,IC50,[1],2.69 µM
same,Ratio IC50,[2],1.8
same,IC50,[3],4.96 µM
O=C1Nc2ccccc2/C1=N/NC(=S)NC1CCCCC1,IC50,[1],4.38 µM
same,Ratio IC50,[2],2.1
same,IC50,[3],9.14 µM
O=C1Nc2ccccc2/C1=N/NC(=S)Nc1ccc(Oc2ccccc2)cc1,IC50,[1],1.67 µM
same,Ratio IC50,[2],3.4
same,IC50,[3],5.72 µM
O=C1Nc2ccccc2/C1=N/NC(=S)Nc1ccc(F)cc1,IC50,[1],1.92 µM
same,Ratio IC50,[2],7.4
same,IC50,[3],14.2 µM
CC(C)NC(=S)N/N=C1\C(=O)Nc2ccccc21,IC50,[1],10.2 µM
same,Ratio IC50,[2],3.8
same,IC50,[3],39.3 µM
O=C1Nc2ccccc2/C1=N/NC(=S)Nc1ccccc1,IC50,[1],1.47 µM
same,Ratio IC50,[2],2.4
same,IC50,[3],3.53 µM
COc1cccc2c1C(=O)c1c(O)c3c(c(O)c1C2=O)C[C@@](O)(C(=O)CO)C[C@@H]3O[C@H]1C[C@H](N)[C@H](O)[C@H](C)O1 [DOXORUBICIN],IC50,[4],0.69 µM
same,IC50,[5],0.24 µM
same,IC50,[6],0.14 µM
same,IC50,[1],4.7 µM
same,IC50,[7],9.7 µM
same,IC50,[8],0.05 µM
same,IC50,[9],1.58 µM
same,IC50,[10],0.01 µM
same,IC50,[11],17.5 µM
same,IC50,[12],0.01 µM
same,IC50,[13],0.03 µM
same,IC50,[14],9.3 µM
same,IC50,[15],0.08 µM
same,IC50,[16],0.24 µM
same,IC50,[17],0.08 µM
same,IC50,[18],19.7 µM
same,IC50,[19],0.2 µM
same,IC50,[20],0.38 µM
same,IC50,[21],2.02 µM
same,IC50,[22],0.01 µM
same,IC50,[23],0.87 µM
same,IC50,[24],0.42 µM
O=C1Nc2ccccc2/C1=N/NC(=S)Nc1ccc2c(c1)CCC2,IC50,[1],2.85 µM
same,Ratio IC50,[2],2
same,IC50,[3],5.8 µM
O=C1Nc2ccccc2/C1=N/NC(=S)Nc1cccnc1,IC50,[1],> 50 µM
same,IC50,[3],> 50 µM
CNC(=S)N/N=C1\C(=O)Nc2ccccc21,IC50,[1],19.4 µM
same,Ratio IC50,[2],1.8
same,IC50,[3],35.3 µM
O=C1Nc2ccccc2/C1=N/NC(=S)Nc1c(F)cc(F)cc1F,IC50,[1],7.28 µM
same,Ratio IC50,[2],5.3
same,IC50,[3],38.4 µM
CC(C)c1ccc(NC(=S)N/N=C2\C(=O)Nc3ccccc32)cc1,IC50,[1],1.09 µM
same,Ratio IC50,[2],8.4
same,IC50,[3],9.11 µM
O=C1Nc2ccccc2/C1=N/NC(=S)Nc1ccc(O)cc1,IC50,[1],21.6 µM
same,Ratio IC50,[2],1.7
same,IC50,[3],35.8 µM
CCCC1CCC(c2ccc(NC(=S)N/N=C3\C(=O)Nc4ccccc43)cc2)CC1 (centres undefined),IC50,[1],11 µM
same,Ratio IC50,[2],1.6
same,IC50,[3],17.5 µM
O=C1Nc2ccccc2/C1=N/NC(=S)Nc1ccc(C(F)(F)F)cc1,IC50,[1],2.1 µM
same,Ratio IC50,[2],4.1
same,IC50,[3],8.59 µM
O=C1Nc2ccccc2/C1=N/NC(=S)Nc1ccccc1Cl,IC50,[1],1.17 µM
same,Ratio IC50,[2],1.9
same,IC50,[3],2.22 µM
O=C1Nc2ccccc2/C1=N/NC(=S)Nc1ccc(Cl)cc1,IC50,[1],4.99 µM
same,Ratio IC50,[2],2.7
same,IC50,[3],13.4 µM
O=C1Nc2ccccc2/C1=N/NC(=S)NC12CC3CC(CC(C3)C1)C2,IC50,[1],1.02 µM
same,Ratio IC50,[2],3.1
same,IC50,[3],3.16 µM
O=C1Nc2ccccc2/C1=N/NC(=S)NCc1ccccc1,IC50,[1],7.63 µM
same,Ratio IC50,[2],1.5
same,IC50,[3],11.7 µM
CCCCNC(=S)N/N=C1\C(=O)Nc2ccccc21,IC50,[1],5.69 µM
same,Ratio IC50,[2],1.9
same,IC50,[3],10.9 µM
CN(C)c1ccc(NC(=S)N/N=C2\C(=O)Nc3ccccc32)cc1,IC50,[1],2.32 µM
same,Ratio IC50,[2],3
same,IC50,[3],6.95 µM
CCc1ccc(NC(=S)N/N=C2\C(=O)Nc3ccccc32)cc1,IC50,[1],1.34 µM
same,Ratio IC50,[2],3
same,IC50,[3],4.05 µM
O=C1Nc2ccccc2/C1=N/NC(=S)Nc1cccc2ccccc12,IC50,[1],2.21 µM
same,Ratio IC50,[2],2.3
same,IC50,[3],5.12 µM
Cc1ccc(NC(=S)N/N=C2\C(=O)Nc3ccccc32)cc1,IC50,[1],2.6 µM
same,Ratio IC50,[2],9.2
same,IC50,[3],24 µM
O=C1Nc2ccccc2/C1=N/NC(=S)Nc1ccc(C(=O)O)cc1,IC50,[1],> 50 µM
same,IC50,[3],> 50 µM
O=C1Nc2ccccc2/C1=N/NC(=S)Nc1cc(F)c(F)c(F)c1,IC50,[1],2.15 µM
same,Ratio IC50,[2],2.1
same,IC50,[3],4.41 µM
